Test results reported in ChEMBL document CHEMBL1932993, “Synthesis and cytotoxicity of O,O'-dialkyl {[2-(substituted phenoxy)acetamido](substituted phenyl)methyl}phosphonates” (Eur J Med Chem, 2012).
pIC50: −log10 of the molar value.

Tests used:
[1] = Cytotoxicity against human CNE2 cells after 72 hrs ny MTT assay; format: functional, cell-based; settings: CNE-2, 72 h
How it was run: (§1)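 Cells grown in RPMI 1640 with 10% fetal calf serum and seeded at 2 × 10^4/mL. They were held 12 h at 37 °C in 5% CO2, then exposed to compound for 3 days at 37 °C. MTT formazan was dissolved and absorbance read at 570 nm. IC50 is the concentration giving 50% growth inhibition versus untreated controls. At least 3 independent experiments.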

KB = assay: Cytotoxicity against human KB cells after 72 hrs ny MTT assay; format: functional, cell-based; how it was run: as §1

COP(=O)(OC)C(NC(=O)COc1ccc(Cl)cc1Cl)c1ccccc1 (centres undefined)
pIC50 [1]: < 4.30
pIC50 (KB): < 4.30

COP(=O)(OC)C(NC(=O)COc1ccc(Cl)cc1Cl)c1ccc(C)cc1 (centres undefined)
pIC50 [1]: < 4.30
pIC50 (KB): < 4.30

COP(=O)(OC)C(NC(=O)COc1ccc(Cl)c(C)c1)c1ccc(C)cc1 (centres undefined)
pIC50 [1]: < 4.30
pIC50 (KB): < 4.30

COc1ccc(C(NC(=O)COc2cccc(C)c2C)P(=O)(OC)OC)cc1 (centres undefined)
pIC50 [1]: < 4.30
pIC50 (KB): < 4.30

COc1ccc(C(NC(=O)COc2ccc(Cl)cc2Cl)P(=O)(OC)OC)cc1 (centres undefined)
pIC50 [1]: < 4.30
pIC50 (KB): < 4.30

CCOP(=O)(OCC)C(NC(=O)COc1ccc(Cl)cc1Cl)c1ccc(OC)cc1 (centres undefined)
pIC50 [1]: < 4.30
pIC50 (KB): < 4.30

CCOP(=O)(OCC)C(NC(=O)COc1ccc(Cl)cc1)c1ccc(OC)cc1 (centres undefined)
pIC50 [1]: < 4.30
pIC50 (KB): < 4.30

CCOP(=O)(OCC)C(NC(=O)COc1cccc(C(F)(F)F)c1)c1ccc(OC)cc1 (centres undefined)
pIC50 [1]: < 4.30
pIC50 (KB): < 4.30

CCOP(=O)(OCC)C(NC(=O)COc1ccc([N+](=O)[O-])cc1)c1ccc(OC)cc1 (centres undefined)
pIC50 [1]: < 4.30
pIC50 (KB): < 4.30

CCOP(=O)(OCC)C(NC(=O)COc1ccc(Cl)cc1C)c1ccc(OC)cc1 (centres undefined)
pIC50 [1]: < 4.30
pIC50 (KB): < 4.30

CCCOP(=O)(OCCC)C(NC(=O)COc1ccc(Cl)cc1Cl)c1ccccc1 (centres undefined)
pIC50 [1]: 4.59
pIC50 (KB): 4.80

CCCOP(=O)(OCCC)C(NC(=O)COc1ccc(Cl)cc1)c1ccccc1 (centres undefined)
pIC50 [1]: 4.37
pIC50 (KB): 4.64

CCCOP(=O)(OCCC)C(NC(=O)COc1cccc(C(F)(F)F)c1)c1ccccc1 (centres undefined)
pIC50 [1]: 4.38
pIC50 (KB): 4.67

CCCOP(=O)(OCCC)C(NC(=O)COc1ccc(Cl)cc1Cl)c1ccc(OC)cc1 (centres undefined)
pIC50 [1]: 4.57
pIC50 (KB): 4.76

CCCOP(=O)(OCCC)C(NC(=O)COc1cccc(C(F)(F)F)c1)c1ccc(OC)cc1 (centres undefined)
pIC50 [1]: 4.41
pIC50 (KB): 4.70

CCCCOP(=O)(OCCCC)C(NC(=O)COc1cccc(C)c1C)c1ccccc1 (centres undefined)
pIC50 [1]: 4.60
pIC50 (KB): 4.74

CCCCOP(=O)(OCCCC)C(NC(=O)COc1ccccc1Cl)c1ccccc1 (centres undefined)
pIC50 [1]: 4.94
pIC50 (KB): 4.80

CCCCOP(=O)(OCCCC)C(NC(=O)COc1ccc(Cl)cc1Cl)c1ccccc1 (centres undefined)
pIC50 [1]: 4.86
pIC50 (KB): 4.75

CCCCOP(=O)(OCCCC)C(NC(=O)COc1ccc(Cl)cc1C)c1ccccc1 (centres undefined)
pIC50 [1]: 4.70
pIC50 (KB): 4.91

CCCCOP(=O)(OCCCC)C(NC(=O)COc1ccc(Cl)c(C)c1)c1ccccc1 (centres undefined)
pIC50 [1]: 4.37
pIC50 (KB): 4.74

CCCCOP(=O)(OCCCC)C(NC(=O)COc1cc(Cl)c(Cl)cc1Cl)c1ccccc1 (centres undefined)
pIC50 [1]: < 4.30
pIC50 (KB): 4.80

CCCCOP(=O)(OCCCC)C(NC(=O)COc1ccc(OC)cc1)c1ccccc1 (centres undefined)
pIC50 [1]: 4.39
pIC50 (KB): 4.59

CCCCOP(=O)(OCCCC)C(NC(=O)COc1ccc(F)cc1Cl)c1ccccc1 (centres undefined)
pIC50 [1]: 4.88
pIC50 (KB): 4.91

CCCCOP(=O)(OCCCC)C(NC(=O)COc1cccc(C)c1C)c1ccc(OC)cc1 (centres undefined)
pIC50 [1]: 4.68
pIC50 (KB): 5.15

CCCCOP(=O)(OCCCC)C(NC(=O)COc1ccccc1Cl)c1ccc(OC)cc1 (centres undefined)
pIC50 [1]: 4.87
pIC50 (KB): 4.84

CCCCOP(=O)(OCCCC)C(NC(=O)COc1ccc(C(C)(C)C)cc1)c1ccc(OC)cc1 (centres undefined)
pIC50 [1]: 4.51
pIC50 (KB): 4.88

O=c1[nH]cc(F)c(=O)[nH]1 [FLUOROURACIL]
pIC50 [1]: 4.87
pIC50 (KB): 5.05
